# According to PMC6300088 (Pharmaceutical Biology, 2018):
# Where two headings read alike, the source gives them in different places.
# Experiments:
# [1] = tested on: MCF7MX (BCRP overexpressing human epithelial breast cancer cell line); settings: read-out: IC50 against MCF7MX; ref Mirzaei et al. [2017]; cited from earlier work
# [2] = tested on: L5178Y mouse T-cell lymphoma cells: parent, PAR cells; experiment: Antiproliferative effect; type: cell-based; settings: 72 h, read-out: AA on PAR cells (IC50)
# [3] = tested on: L5178Y human ABCB1-transfected subline (MDR); experiment: Antiproliferative effect; type: cell-based, mouse; settings: 72 h, read-out: AA on MDR cells (IC50)
# [4] = tested on: L5178Y mouse T-cell lymphoma cells: parent, PAR cells; experiment: Cytotoxic effect; type: cell-based; settings: 24 h; for IC50: Mus musculus, L5178Y, read-out: CA on PAR cells (IC50)
# [5] = tested on: L5178Y human ABCB1-transfected subline (MDR); experiment: Cytotoxic effect; type: cell-based, mouse; settings: 24 h; for IC50: L5178Y, read-out: CA on MDR cells (IC50); for CA on MDR cells (IC50): cytotoxic activity, MTT, mean ± SD, n = 3
# [6] = tested on: ABCB1 (P-glycoprotein); type: cell-based, human; settings: for FL-1 (mean fluorescence intensity of the cells): MDR cells, rhodamine 123; for FAR (fluorescence activity ratio): rhodamine 123 retention
# [7] = tested on: multidrug resistant mouse T-lymphoma cells overexpressing the ABCB1 transporter; experiment: Checkerboard combination assay with doxorubicin; type: cell-based; settings: MDR cells
# Summary of the method: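 L5178Y mouse T-lymphoma cells transfected with human ABCB1 (MDR), 6 × 10^3 per well in McCoy's 5A. Checkerboard layout with doxorubicin diluted horizontally (final concentration stated as 17.242 μM) and test compound diluted vertically. Incubated 72 h at 37 °C in 5% CO2. MTT added (5 mg/mL stock) for 4 h at 37 °C, then 10% SDS in 0.01 M HCl overnight at 37 °C.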
# [8] = tested on: NIH/3T3 mouse embryonic fibroblast cell line; experiment: Cytotoxic effect; type: cell-based; settings: cytotoxic activity on normal murine fibroblasts, 24 h, MTT, mean ± SD, n = 3
# [9] = tested on: HCT-15 (colon cancer) cells; settings: HCT-15 cells; ref Kim et al. [2007]; cited from earlier work
# [10] = tested on: HL-60/MX2 (MDR); settings: read-out: IC50 against HL-60/MX2; ref Kubrak et al. [2017]; cited from earlier work
# [11] = tested on: CEM/C1 (lymphoblastic leukaemia); settings: read-out: IC50 against CEM/C1; ref Kubrak et al. [2017]; cited from earlier work
IC50 [2],Compound,IC50 [3],IC50 [4],IC50 [5],FL-1 (mean fluorescence intensity of the cells) ([6]; 2 µM),FAR (fluorescence activity ratio) ([6]; 2 µM),FL-1 (mean fluorescence intensity of the cells) ([6]; 20 µM),FAR (fluorescence activity ratio) ([6]; 20 µM),further results
–,COc1c2occc2cc2ccc(=O)oc12 [8-Methoxypsoralen],–,–,–,–,–,–,–,IC50 [1]: 0.0011 ± 0.00091 µM
0.054 ± 0.005 µM,"COc1cccc2c1C(=O)c1c(O)c3c(c(O)c1C2=O)C[C@@](O)(C(=O)CO)C[C@@H]3O[C@H]1C[C@H](N)[C@H](O)[C@H](C)O1 [Doxorubicin, doxorubicin, reference compound]",0.468 ± 0.065 µM,0.377 ± 0.02 µM,7.15 ± 0.358 µM,–,–,–,–,–
52.3 ± 2.12 µM,"CC(C)(O)[C@H](O)COc1c2occc2cc2ccc(=O)oc12 [Heraclenol (9), heraclenol]",46.6 ± 0.47 µM,> 100 µM,> 100 µM,0.995,1.37,–,1.30,"CA on PAR cells (IC50) ([4]; cytotoxic activity, MTT, mean ± SD, n = 3): no toxic effects; CA on MDR cells (IC50) [5]: no toxic effects"
26 ± 1.27 µM,"CC1(C)O[C@H]1COc1c2ccoc2cc2oc(=O)ccc12 [Oxypeucedanin (3), oxypeucedanin]",28.9 ± 0.73 µM,40.3 ± 0.63 µM,66.7 µM,0.9,0.76,2.62,2.22,"FAR (fluorescence activity ratio) ([6]; 20 µM, listed as oxypeucedanin (3)): moderate ABCB1 inhibiting effect; Interaction ([7]; listed as Oxypeucedanin): Slight synergism; Interaction ([7]; listed as oxypeucedanin (3)): slight synergistic effect; ED50, cell proliferation [9]: 3.4 ± 0.3 mg/L"
–,"COc1cc2c(cc1OC)CN(CCc1ccc(NC(=O)c3cc(OC)c(OC)cc3NC(=O)c3cnc4ccccc4c3)cc1)CC2 [Tariquidar, tariquidar, reference compound]",–,–,–,–,–,–,–,"FL-1 (mean fluorescence intensity of the cells) ([6]; 0.02 µM): 119; FAR (fluorescence activity ratio) ([6]; 0.02 µM): 100.68; FAR (fluorescence activity ratio) ([6]; 0.02 µM, listed as tariquidar): 100"
–,COc1c2ccoc2c(OC)c2oc(=O)ccc12 [isopimpinellin],–,–,–,–,–,–,–,IC50 [10]: 26 ± 5.7 µM
–,COc1c2ccoc2c(OCC=C(C)C)c2oc(=O)ccc12 [phellopterin],–,–,–,–,–,–,–,IC50 [11]: 8 ± 4 µM

Compound,IC50 [2],IC50 [3],IC50 [4],IC50 [5],FL-1 (mean fluorescence intensity of the cells) ([6]; 2 µM),FAR (fluorescence activity ratio) ([6]; 2 µM),FL-1 (mean fluorescence intensity of the cells) ([6]; 20 µM),FAR (fluorescence activity ratio) ([6]; 20 µM),further results
"CC1(C)O[C@@H]1COc1c2occc2cc2ccc(=O)oc12 [Heraclenin (8), heraclenin]",32.7 ± 2.4 µM,46.5 ± 1.22 µM,65.8 ± 1 µM,83.9 ± 1.68 µM,0.942,1.29,0.57,0.78,Interaction ([7]; listed as Heraclenin): Slight synergism; Interaction ([7]; listed as heraclenin (8)): slight synergistic effect
"CC(C)=CCOc1c2occc2cc2ccc(=O)oc12 [Imperatorin (6), imperatorin]",36.1 ± 0.91 µM,42.2 ± 0.88 µM,52.6 ± 4.19 µM,> 100 µM,0.727,0.62,0.783,0.66,CA on MDR cells (IC50) [5]: without any toxicity; CA on NIH/3T3 cells (IC50) [8]: no toxic activity
